Source: ChEMBL document CHEMBL3045143, “Role of exogenously supplied ferulic and p-coumaric acids in mimicking the mode of action of acetolactate synthase inhibiting herbicides” (J Agric Food Chem, 2011)
Activity calls are given as the source filed them. No cut-off for these calls is given here.

What was measured:
Root [1] = assay: Induction of caffeic acid accumulation in Pisum sativum (pea) roots at 28 nM added to nutrient medium measured 5 to 15 days post onset of compound treatment by HPLC method; format: functional; details: Lathyrus oleraceus
Procedure, shortened: (§1)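 Compound was added to the nutrient solution of 12-day-old pea plants (cv. Snap Sugar Boys), renewed every 3 days at pH 6–7. Leaves or roots were sampled at 0, 1, 3, 7, 10 and 15 days. Values are mean ± standard error, n = 5 single plants. One-way ANOVA with Fisher test versus untreated controls on each day, p < 0.05.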

Leaf [2] = assay: Induction of ferulic acid accumulation in Pisum sativum (pea) leaves at 28 nM added to nutrient medium measured 5 to 15 days post onset of compound treatment by HPLC method; format: functional; details: Lathyrus oleraceus; procedure, shortened: as §1
Root [3] = assay: Induction of DAHPS enzyme expression in Pisum sativum (pea) roots at 28 nM added to nutrient medium measured 5 to 15 days post onset of compound treatment by immunoblot; format: functional; details: Lathyrus oleraceus
Procedure, shortened: (§2)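 Roots were taken from pea plants (cv. Snap Sugar Boys) treated via nutrient solution from 12 days old, with the solution renewed every 3 days. Samples were taken at days 3, 7, 10 and 15.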

Root [4] = assay: Induction of ferulic acid accumulation in Pisum sativum (pea) roots at 28 nM added to nutrient medium measured 5 to 15 days post onset of compound treatment by HPLC method; format: functional; details: Lathyrus oleraceus; procedure, shortened: as §1
Leaf [5] = assay: Induction of p-coumaric acid accumulation in Pisum sativum (pea) leaves at 28 nM added to nutrient medium measured 5 to 15 days post onset of compound treatment by HPLC method; format: functional; details: Lathyrus oleraceus; procedure, shortened: as §1
Root [6] = assay: Induction of p-coumaric acid accumulation in Pisum sativum (pea) roots at 28 nM added to nutrient medium measured 5 to 15 days post onset of compound treatment by HPLC method; format: functional; details: Lathyrus oleraceus; procedure, shortened: as §1
Leaf [7] = assay: Induction of caffeic acid accumulation in Pisum sativum (pea) leaves at 28 nM added to nutrient medium measured 5 to 15 days post onset of compound treatment by HPLC method; format: functional; details: Lathyrus oleraceus; procedure, shortened: as §1
Root [8] = assay: Reduction in sinapic acid accumulation in Pisum sativum (pea) roots at 28 nM added to nutrient medium measured 3 to 10 days post onset of compound treatment by HPLC method; format: functional; details: Lathyrus oleraceus; procedure, shortened: as §1
Leaf [9] = assay: Induction of sinapic acid accumulation in Pisum sativum (pea) leaves at 28 nM added to nutrient medium measured 5 to 15 days post onset of compound treatment by HPLC method; format: functional; details: Lathyrus oleraceus; procedure, shortened: as §1
Pisum sativum [10] = assay: Growth inhibition in Pisum sativum (pea) at 28 nM added to nutrient medium measured 22 to 23 days post onset of compound treatment; format: functional, organism-based; details: Lathyrus oleraceus
Procedure, shortened: (§3)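 Pea (cv. Snap Sugar Boys) grown hydroponically. Compound added to the nutrient solution at 12 days old. Solution was renewed every 3 days, with pH held between 6 and 7. Plants were followed over the treatment period.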

Leaf [11] = assay: Induction of ferulic acid accumulation in Pisum sativum (pea) leaves at 69 uM added to nutrient medium measured 5 to 15 days post onset of compound treatment by HPLC method; format: functional; details: Lathyrus oleraceus; procedure, shortened: as §1
Root [12] = assay: Induction of PAL activity in Pisum sativum (pea) roots at 69 uM added to nutrient medium measured 5 to 15 days post onset of compound treatment; format: functional; details: Lathyrus oleraceus
Procedure, shortened: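 Roots were taken from 12-day-old pea plants (cv. Snap Sugar Boys) treated via nutrient solution, renewed every 3 days at pH 6–7. For PAL activity, extracts were not filtered on Sephadex G-25. Reaction ran 1 h at 37 °C, then HCl was added and the mixture was centrifuged at 5000g for 5 min.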

Root [13] = assay: Induction of DAHPS enzyme expression in Pisum sativum (pea) roots at 69 uM added to nutrient medium measured 5 to 15 days post onset of compound treatment by immunoblot; format: functional; details: Lathyrus oleraceus; procedure, shortened: as §2
Leaf [14] = assay: Induction of p-coumaric acid accumulation in Pisum sativum (pea) leaves at 69 uM added to nutrient medium measured 5 to 15 days post onset of compound treatment by HPLC method; format: functional; details: Lathyrus oleraceus; procedure, shortened: as §1
Root [15] = assay: Increase in lignin content in Pisum sativum (pea) roots at 69 uM added to nutrient medium measured 10 days post onset of compound treatment; format: functional; details: Lathyrus oleraceus
Procedure, shortened: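 Compound was added to the nutrient solution of 12-day-old pea plants (cv. Snap Sugar Boys). Solution was renewed every 3 days at pH 6–7. Lignin was measured in roots from plants sampled on set days up to day 15.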

Leaf [16] = assay: Induction of caffeic acid accumulation in Pisum sativum (pea) leaves at 69 uM added to nutrient medium measured 5 to 15 days post onset of compound treatment by HPLC method; format: functional; details: Lathyrus oleraceus; procedure, shortened: as §1
Leaf [17] = assay: Induction of sinapic acid accumulation in Pisum sativum (pea) leaves at 69 uM added to nutrient medium measured 5 to 15 days post onset of compound treatment by HPLC method; format: functional; details: Lathyrus oleraceus; procedure, shortened: as §1
Root [18] = assay: Induction of p-coumaric acid accumulation in Pisum sativum (pea) roots at 69 uM added to nutrient medium measured 5 to 15 days post onset of compound treatment by HPLC method; format: functional; details: Lathyrus oleraceus; procedure, shortened: as §1
Pisum sativum [19] = assay: Growth inhibition in Pisum sativum (pea) at 69 uM added to nutrient medium measured 22 to 23 days post onset of compound treatment; format: functional, organism-based; details: Lathyrus oleraceus; procedure, shortened: as §3
Root [20] = assay: Reduction in sinapic acid accumulation in Pisum sativum (pea) roots at 69 uM added to nutrient medium measured 3 to 10 days post onset of compound treatment by HPLC method; format: functional; details: Lathyrus oleraceus; procedure, shortened: as §1
Root [21] = assay: Induction of caffeic acid accumulation in Pisum sativum (pea) roots at 69 uM added to nutrient medium measured 5 to 15 days post onset of compound treatment by HPLC method; format: functional; details: Lathyrus oleraceus; procedure, shortened: as §1
Root [22] = assay: Induction of ferulic acid accumulation in Pisum sativum (pea) roots at 69 uM added to nutrient medium measured 5 to 15 days post onset of compound treatment by HPLC method; format: functional; details: Lathyrus oleraceus; procedure, shortened: as §1
Root [23] = assay: Induction of ADH protein enzyme expression in Pisum sativum (pea) roots at 1 mM added to nutrient medium measured 5 to 15 days post onset of compound treatment by immunoblot; format: functional; details: Lathyrus oleraceus
Procedure, shortened: (§4)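 Pea (Pisum sativum cv. Snap Sugar Boys) plants were grown in nutrient solution. At 12 days old, 1 mM phenolic acid was added to the solution. The solution was replaced every 3 days and kept at pH 6–7. Samples were collected at 0, 1, 3, 7, 10 and 15 days. Untreated plants were controls. One-way ANOVA with Fisher test, p < 0.05.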

Pisum sativum [24] = assay: Growth inhibition in Pisum sativum (pea) assessed as root elongation arrest at 1 mM added to nutrient medium measured within 1 day post onset of compound treatment; format: functional, organism-based; details: Lathyrus oleraceus; procedure, shortened: as §4
Leaf [25] = assay: Increase in starch content in Pisum sativum (pea) leaves at 1 mM added to nutrient medium measured 5 to 15 days post onset of compound treatment by capillary electrophoresis method; format: functional; details: Lathyrus oleraceus; procedure, shortened: as §4
Leaf [26] = assay: Increase in quinate content in Pisum sativum (pea) leaves at 1 mM added to nutrient medium measured 5 to 15 days post onset of compound treatment by ion chromatography; format: functional; details: Lathyrus oleraceus; procedure, shortened: as §4
Root [27] = assay: Induction of PDC protein expression in Pisum sativum (pea) roots at 1 mM added to nutrient medium measured 5 to 15 days post onset of compound treatment by immunoblot; format: functional; details: Lathyrus oleraceus; procedure, shortened: as §4
Pisum sativum [28] = assay: Growth inhibition in Pisum sativum (pea) assessed as shoot growth arrest at 1 mM added to nutrient medium measured within 10 days post onset of compound treatment; format: functional, organism-based; details: Lathyrus oleraceus; procedure, shortened: as §4
Leaf [29] = assay: Drug level in Pisum sativum (pea) leaves at 1 mM added to nutrient medium measured 5 to 15 days post onset of compound treatment by HPLC method; format: ADME; details: lathyrus oleraceus, 1000 µM; procedure, shortened: as §4
Root [30] = assay: Effect on starch content in Pisum sativum (pea) roots at 1 mM added to nutrient medium measured 5 to 15 days post onset of compound treatment by capillary electrophoresis method; format: functional; details: Lathyrus oleraceus; procedure, shortened: as §4
Root [31] = assay: Effect on sucrose content in Pisum sativum (pea) roots at 1 mM added to nutrient medium measured 5 to 15 days post onset of compound treatment by capillary electrophoresis method; format: functional; details: Lathyrus oleraceus; procedure, shortened: as §4
Root [32] = assay: Drug level in Pisum sativum (pea) roots at 1 mM added to nutrient medium measured 5 to 15 days post onset of compound treatment by HPLC method; format: ADME; details: lathyrus oleraceus, 1000 µM; procedure, shortened: as §4
Root [33] = assay: Reduction in PAL activity in Pisum sativum (pea) roots at 1 MM added to nutrient medium measured 7 days post onset of compound treatment; format: functional; set-up: dose or concentration left out as unconfirmed; details: Lathyrus oleraceus; procedure, shortened: as §4
Root [34] = assay: Increase in lignin content in Pisum sativum (pea) roots at 1 mM added to nutrient medium measured 5 to 15 days post onset of compound treatment; format: functional; details: Lathyrus oleraceus; procedure, shortened: as §4

COc1nc(C)nc(NC(=O)NS(=O)(=O)c2ccccc2Cl)n1
Activity (Root [1]): Active | Activity (Leaf [2]): Active | Activity (Root [3]): Active | Activity (Root [4]): Active | Activity (Leaf [5]): Active | Activity (Root [6]): Active | Activity (Leaf [7]): Active | Activity (Root [8]): Active | Activity (Leaf [9]): Active | growth inhibition (GI) (Pisum sativum [10]): Active

CCc1cnc(C2=NC(C)(C(C)C)C(=O)N2)c(C(=O)O)c1 (centres undefined)
Activity (Leaf [11]): Active | Activity (Root [12]): inactive | Activity (Root [13]): Active | Activity (Leaf [14]): Active | Activity (Root [15]): Active | Activity (Leaf [16]): Active | Activity (Leaf [17]): Active | Activity (Root [18]): Active | growth inhibition (GI) (Pisum sativum [19]): Active | Activity (Root [20]): Active | Activity (Root [21]): Active | Activity (Root [22]): Active

O=C(O)/C=C/c1ccc(O)cc1 [COUMARIC ACID]
Activity (Root [23]): Active | Activity (Pisum sativum [24]): Active | Activity (Leaf [25]): Active | Activity (Leaf [26]): Active | Activity (Root [27]): Active | Activity (Pisum sativum [28]): Active | Drug uptake (Leaf [29]): Active | Activity (Root [30]): inactive | Activity (Root [31]): inactive | Drug uptake (Root [32]): Active

COc1cc(/C=C/C(=O)O)ccc1O [FERULATE]
Activity (Root [33]): Active | Activity (Root [23]): Active | Activity (Pisum sativum [24]): Active | Activity (Leaf [25]): Active | Activity (Leaf [26]): Active | Activity (Root [27]): Active | Activity (Pisum sativum [28]): Active | Drug uptake (Leaf [29]): Active | Activity (Root [30]): inactive | Activity (Root [31]): inactive | Activity (Root [34]): Active | Drug uptake (Root [32]): Active
